Results gathered from unrelated publications.
Protocols differ between the studies behind these lines.
Effect on: cell growth or viability

CCOP(=O)(OCC)[C@@H]1C[C@@H](n2cc(Cn3ccc(=O)[nH]c3=O)nn2)ON1C (racemic)  CC50 (human T-lymphocyte; 72 h): > 250 µM
O=c1oc2c(O)c(O)cc3c(=O)oc4c(O)c(O)cc1c4c23  CC50 (Huh-7; MTT): > 5000 µM
CCOc1ccc(-c2nc(CNCCc3ccc(F)cc3)cs2)cc1  CC50 (Huh-7; MTT; 24 h): 87.8 µM
Nc1nc(NS(=O)(=O)c2ccccc2)nc(-c2ccc(Cl)cc2)c1-c1nc2ccccc2s1  CC50 (BGM): 230 µg/mL
Cc1ccc2oc(-c3cc(NC(=O)Cc4ccccc4)ccc3Cl)nc2c1  CC50 (Huh-7; MTT; 24 h): > 400 µM
Nc1nc(NS(=O)(=O)c2ccccc2)nc(-c2ccc(F)cc2)c1-c1nc2ccccc2s1  CC50 (BGM): 180 µg/mL
CCO[C@H](COc1ccc(C(F)(F)F)cc1)CSc1ccc(OCC(=O)O)c(C)c1  CC50 (LX-2; ATP luminescence; 48 h, serum-free): > 50 µM
O=C1O[C@H]2[C@@H]3OC(=O)c4cc(O)c(O)c(O)c4-c4c(O)c(O)c5oc(=O)c6c(c(O)c(O)c7oc(=O)c4c5c76)-c4c(cc(O)c(O)c4O)C(=O)OC[C@H]3OC(O)[C@@H]2OC(=O)c2cc(O)c(O)c(O)c2-c2c1cc(O)c(O)c2O (mixture of isomers)  CC50 (Huh-7; MTT): > 5000 µM
Cc1ccc(S(=O)(=O)Nc2ncc(-c3nc4ccccc4s3)c(N)n2)cc1  CC50 (BGM): 200 µg/mL
O=C(O)/C=C/C=C/c1cccc(Oc2cc(Cl)cc(Cl)c2)c1  CC50 (Huh-7; MTT; 24 h): > 200 µM
CCO[C@@H](Cc1ccc(OCCn2c(C)ccc2-c2ccc(SC)cc2)cc1)C(=O)O  CC50 (LX-2; ATP luminescence; 48 h, serum-free): > 50 µM
CCOP(=O)(OCC)[C@@H]1C[C@H](n2cc(-c3ccccn3)nn2)ON1C  CC50 (human T-lymphocyte; 72 h): > 250 µM
O=C(O)CCCc1cc2cc(Cl)ccc2n1S(=O)(=O)c1ccc2ncsc2c1  CC50 (LX-2; ATP luminescence; 48 h, serum-free): > 40 µM
CCOP(=O)(OCC)[C@@H]1C[C@@H](n2cc(-c3cccc(F)c3)nn2)ON1C (racemic)  CC50 (human T-lymphocyte; 72 h): > 250 µM
CN1CCC(NCc2cccc(-c3ccc(S(=O)(=O)NCc4ccccc4)cc3)c2)CC1  CC50 (Huh-7; MTT; 24 h): 6.84 µM
O=C(CNc1nc(NS(=O)(=O)c2ccccc2)ncc1-c1nc2ccccc2s1)c1ccc(Br)cc1  CC50 (BGM): 220 µg/mL
COc1ccc(NC(=O)N2CCCCN3C[C@H](c4ccc(C#Cc5ccccc5)cc4)[C@@H]3C2)cc1  CC50 (HEK-293T): 25 µM
CCOP(=O)(OCC)[C@@H]1C[C@@H](n2cc(-c3nccn3C)nn2)ON1C  CC50 (human T-lymphocyte; 72 h): > 250 µM
O=C(O)c1cc(-c2ccc(Br)cc2)nc2ccc(Cl)cc12  CC50 (Huh-7; MTT; 24 h): 89.7 µM
CCOP(=O)(OCC)[C@@H]1C[C@@H](n2cc(Cn3ccc(NC(C)=O)nc3=O)nn2)ON1C (racemic)  CC50 (human T-lymphocyte; 72 h): > 250 µM
CO[C@H]1/C=C/O[C@@]2(C)Oc3c(C)c(O)c4c(O)c(c(/C=N/N5CCN(C)CC5)c(O)c4c3C2=O)NC(=O)/C(C)=C\C=C[C@H](C)[C@H](O)[C@@H](C)[C@@H](O)[C@@H](C)[C@H](OC(C)=O)[C@@H]1C  CC50 (Huh-7; MTT; 24 h): 304 µM
CCOP(=O)(OCC)[C@@H]1C[C@H](n2cc(Cn3cnc4c(N)ncnc43)nn2)ON1C (relative stereo)  CC50 (human T-lymphocyte; 72 h): > 250 µM
C[C@@H](c1cc(Cl)cc(Cl)c1)N(C)c1ncc2c(N)nc(N)nc2n1  CC50 (Huh-7; MTT; 24 h): 57.6 µM
CCOP(=O)(OCC)[C@@H]1C[C@@H](n2cc(C(=O)OC)nn2)ON1C (relative stereo)  CC50 (human T-lymphocyte; 72 h): > 250 µM
C[C@H](NC(=O)OCc1ccccc1)C(=O)Nc1ccc(C2S/C(=N\c3cccc(F)c3)N(Cc3ccco3)C2=O)cc1 (stereo partly drawn)  CC50 (Huh-7; 72 h, replicon): > 50 µM
CCOP(=O)(OCC)[C@@H]1C[C@H](n2cc(Cn3cc(C)c(=O)[nH]c3=O)nn2)ON1C (racemic)  CC50 (human T-lymphocyte; 72 h): > 250 µM
Cc1onc(-c2ccccc2)c1-c1ccc(S(N)(=O)=O)cc1  CC50 (Huh-7; MTT; 24 h): > 200 µM
